Values after ≈ are worked out from the molar mass of the structure shown. Active and inactive are the calls of the source. The calls are words filed in the database; no cut-off is given here.
How the values were obtained:
[1] = Lipophilicity, log D of the compound; type: physicochemical; conditions: octanol/water
[2] = target: Sodium channel protein type 3 subunit alpha (Homo sapiens, UniProt Q9NY46); assay: Inhibition of human NaV1.3 expressed in HEK cells by electrophysiological method; type: cell-based
[3] = target: Sodium channel protein type 3 subunit alpha (Rattus norvegicus, UniProt P08104); assay: Inhibition of rat NaV1.3 by electrophysiological method
[4] = target: Sodium channel protein type 4 subunit alpha (Homo sapiens, UniProt P35499); assay: Inhibition of human NaV1.4
CYP2C9 = CYP2C9 (Homo sapiens, UniProt P11712); assay: Inhibition of CYP2C9 (unknown origin) at 3 uM by high throughput assay relative to control; type: ADME
[5] = target: Sodium channel protein type 9 subunit alpha (Rattus norvegicus, UniProt O08562); assay: Inhibition of rat NaV1.7
[6] = target: Sodium channel protein type 9 subunit alpha (Homo sapiens, UniProt Q15858); assay: Inhibition of human NaV1.7
[7] = Clearance in human liver microsomes; type: ADME, microsome; conditions: read-out: CLH
MDR1 = assay: Efflux ratio of permeability across basolateral to apical over apical to basolateral side in RRCK cells expressing MDR1; type: ADME, cell-based, Canis lupus familiaris, MDCKII-LE; conditions: dog, MDCK-MDR1
[8] = target: Sodium channel protein type 5 subunit alpha (Homo sapiens, UniProt Q14524); assay: Inhibition of human NaV1.5
[9] = target: Sodium channel protein type 8 subunit alpha (Homo sapiens, UniProt Q9UQD0); assay: Inhibition of human NaV1.6
[10] = target: Sodium channel protein type 1 subunit alpha (Homo sapiens, UniProt P35498); assay: Inhibition of human NaV1.1
[11] = target: Sodium channel protein type 2 subunit alpha (Homo sapiens, UniProt Q99250); assay: Inhibition of human NaV1.2
[12] = Aqueous solubility of compound; type: physicochemical; conditions: buffer
[13] = target: Sodium channel protein type 10 subunit alpha (Homo sapiens, UniProt Q9Y5Y9); assay: Inhibition of human NaV1.8
Rattus norvegicus [14] = assay: Antipain activity in tibial nerve transection surgery model of rat assessed as reduction of noxious pinch evoked activity at 9 to 18 mg/kg administered as iv bolus dose measured every 15 mins for 30 mins; type: functional, organism-based
How it was run: (§1)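 Rats given tibial nerve transection 2 to 3 weeks before recording. Anaesthesia with isoflurane (5% in O2) in a stereotaxic frame, body temperature held at 37 °C, and laminectomy to expose spinal segments L4-5. After stable baseline responses, compound given as IV bolus; evoked activity assessed every 15 min for up to 30 min per dose. Randomised, blinded dosing. Dry blood spots taken for plasma exposure.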

Rattus norvegicus [15] = assay: Antipain activity in tibial nerve transection surgery model of rat assessed as reduction of innocuous brush evoked activity at 9 to 18 mg/kg administered as iv bolus dose measured every 15 mins for 30 mins; type: functional, organism-based; how it was run: as §1
Rattus norvegicus [16] = assay: Antipain activity in tibial nerve transection surgery model of rat assessed as reduction of heat evoked activity at 9 to 18 mg/kg administered as iv bolus dose measured every 15 mins for 30 mins; type: functional, organism-based; how it was run: as §1
Rattus norvegicus [17] = assay: Antipain activity in tibial nerve transection surgery model of rat assessed as reduction of mechanical punctate stimuli evoked activity at 9 to 18 mg/kg administered as iv bolus dose measured every 15 mins for 30 mins; type: functional, organism-based; how it was run: as §1
[18] = Ratio of drug level in cynomolgus monkey treated with (2-(4-(3-chloro-4-(trifluoromethoxy)benzylcarbamoyl)-2-fluorophenylsulfonylimino)thiazol-3(2H)-yl)methyl dihydrogen phosphate at 30 mg/kg to IC50 for cynomolgus monkey NaV1.3; type: ADME, organism-based, Macaca fascicularis; conditions: in vivo
[19] = Clearance in rat; type: ADME, organism-based; conditions: in vivo
Rattus norvegicus [20] = assay: Toxicity in rat assessed as decrease in core body temperature at 100 to 500 mg/kg, po; type: organism-based; conditions: in vivo
Rattus norvegicus [21] = assay: Toxicity in rat assessed as increase in blood pressure at 100 to 500 mg/kg, po; type: organism-based; conditions: in vivo
[22] = Ratio of drug level in tibial nerve transection surgery model of rat treated with (2-(4-(3-chloro-4-(trifluoromethoxy)benzylcarbamoyl)-2-fluorophenylsulfonylimino)thiazol-3(2H)-yl)methyl dihydrogen phosphate at 3 to 10 mg/kg administered as iv bolus dose to IC50 for rat NaV1.3; type: ADME, organism-based; conditions: in vivo
[23] = Protein binding in human plasma by equilibrium dialysis method; type: ADME, cell-free; conditions: read-out: PPB (converted)
How it was run: (§2)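 Plasma protein binding measured by equilibrium dialysis.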

[24] = target: Voltage-gated inwardly rectifying potassium channel KCNH2 (Homo sapiens, UniProt Q12809); assay: Inhibition of human ERG
[25] = Protein binding in dog plasma; type: ADME, cell-free, Canis lupus familiaris; conditions: read-out: PPB
[26] = Ratio of drug level in rat at 100 mg/kg, po to IC50 for rat NaV1.3; type: ADME, organism-based; conditions: in vivo
[27] = Volume of distribution in rat; type: ADME, organism-based; conditions: in vivo
Tibial nerve [28] = assay: Effect on heat evoked afferent firing in rat skin-tibial nerve at 0.01 to 1 uM; type: functional, tissue-based
How it was run: (§3)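 Compound was applied to the isolated skin-tibial nerve preparation at 0.01, 0.03, 0.1, 0.3 and 1 µM. Heat-evoked afferent firing and ongoing nerve activity were recorded.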

Tibial nerve [29] = assay: Effect on ongoing nerve activity in rat skin-tibial nerve at 0.01 to 1 uM; type: functional, tissue-based; how it was run: as §3
[30] = Oral bioavailability in rat; type: ADME, organism-based; conditions: in vivo
Rattus norvegicus [31] = assay: Toxicity in rat assessed as decrease in heart rate at 100 to 500 mg/kg, po; type: organism-based; conditions: in vivo
[32] = Dissociation constant, pKa of compound; type: physicochemical
[33] = Protein binding in rat plasma by equilibrium dialysis method; type: ADME, cell-free; conditions: read-out: PPB (converted); how it was run: as §2
CYP3A4 = CYP3A4 (Homo sapiens, UniProt P08684); assay: Inhibition of CYP3A4 (unknown origin) at 3 uM by high throughput assay relative to control; type: ADME
Chain of CYP3A4 (P08684 whole entry): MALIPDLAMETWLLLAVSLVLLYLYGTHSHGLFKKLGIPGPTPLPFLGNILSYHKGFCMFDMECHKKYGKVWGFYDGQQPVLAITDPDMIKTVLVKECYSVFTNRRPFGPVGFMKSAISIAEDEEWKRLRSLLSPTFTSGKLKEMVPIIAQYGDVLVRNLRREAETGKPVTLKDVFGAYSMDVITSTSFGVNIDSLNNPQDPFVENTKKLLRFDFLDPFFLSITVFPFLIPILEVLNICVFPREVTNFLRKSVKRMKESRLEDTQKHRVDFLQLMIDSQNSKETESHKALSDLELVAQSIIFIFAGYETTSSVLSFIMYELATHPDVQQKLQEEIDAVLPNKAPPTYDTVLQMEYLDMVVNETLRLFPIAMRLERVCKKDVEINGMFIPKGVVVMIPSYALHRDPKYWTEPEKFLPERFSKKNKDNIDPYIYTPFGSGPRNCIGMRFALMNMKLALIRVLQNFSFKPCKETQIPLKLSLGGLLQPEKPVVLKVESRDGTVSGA

Chain of Sodium channel protein type 3 subunit alpha (Homo sapiens, UniProt Q9NY46) (Q9NY46 whole entry): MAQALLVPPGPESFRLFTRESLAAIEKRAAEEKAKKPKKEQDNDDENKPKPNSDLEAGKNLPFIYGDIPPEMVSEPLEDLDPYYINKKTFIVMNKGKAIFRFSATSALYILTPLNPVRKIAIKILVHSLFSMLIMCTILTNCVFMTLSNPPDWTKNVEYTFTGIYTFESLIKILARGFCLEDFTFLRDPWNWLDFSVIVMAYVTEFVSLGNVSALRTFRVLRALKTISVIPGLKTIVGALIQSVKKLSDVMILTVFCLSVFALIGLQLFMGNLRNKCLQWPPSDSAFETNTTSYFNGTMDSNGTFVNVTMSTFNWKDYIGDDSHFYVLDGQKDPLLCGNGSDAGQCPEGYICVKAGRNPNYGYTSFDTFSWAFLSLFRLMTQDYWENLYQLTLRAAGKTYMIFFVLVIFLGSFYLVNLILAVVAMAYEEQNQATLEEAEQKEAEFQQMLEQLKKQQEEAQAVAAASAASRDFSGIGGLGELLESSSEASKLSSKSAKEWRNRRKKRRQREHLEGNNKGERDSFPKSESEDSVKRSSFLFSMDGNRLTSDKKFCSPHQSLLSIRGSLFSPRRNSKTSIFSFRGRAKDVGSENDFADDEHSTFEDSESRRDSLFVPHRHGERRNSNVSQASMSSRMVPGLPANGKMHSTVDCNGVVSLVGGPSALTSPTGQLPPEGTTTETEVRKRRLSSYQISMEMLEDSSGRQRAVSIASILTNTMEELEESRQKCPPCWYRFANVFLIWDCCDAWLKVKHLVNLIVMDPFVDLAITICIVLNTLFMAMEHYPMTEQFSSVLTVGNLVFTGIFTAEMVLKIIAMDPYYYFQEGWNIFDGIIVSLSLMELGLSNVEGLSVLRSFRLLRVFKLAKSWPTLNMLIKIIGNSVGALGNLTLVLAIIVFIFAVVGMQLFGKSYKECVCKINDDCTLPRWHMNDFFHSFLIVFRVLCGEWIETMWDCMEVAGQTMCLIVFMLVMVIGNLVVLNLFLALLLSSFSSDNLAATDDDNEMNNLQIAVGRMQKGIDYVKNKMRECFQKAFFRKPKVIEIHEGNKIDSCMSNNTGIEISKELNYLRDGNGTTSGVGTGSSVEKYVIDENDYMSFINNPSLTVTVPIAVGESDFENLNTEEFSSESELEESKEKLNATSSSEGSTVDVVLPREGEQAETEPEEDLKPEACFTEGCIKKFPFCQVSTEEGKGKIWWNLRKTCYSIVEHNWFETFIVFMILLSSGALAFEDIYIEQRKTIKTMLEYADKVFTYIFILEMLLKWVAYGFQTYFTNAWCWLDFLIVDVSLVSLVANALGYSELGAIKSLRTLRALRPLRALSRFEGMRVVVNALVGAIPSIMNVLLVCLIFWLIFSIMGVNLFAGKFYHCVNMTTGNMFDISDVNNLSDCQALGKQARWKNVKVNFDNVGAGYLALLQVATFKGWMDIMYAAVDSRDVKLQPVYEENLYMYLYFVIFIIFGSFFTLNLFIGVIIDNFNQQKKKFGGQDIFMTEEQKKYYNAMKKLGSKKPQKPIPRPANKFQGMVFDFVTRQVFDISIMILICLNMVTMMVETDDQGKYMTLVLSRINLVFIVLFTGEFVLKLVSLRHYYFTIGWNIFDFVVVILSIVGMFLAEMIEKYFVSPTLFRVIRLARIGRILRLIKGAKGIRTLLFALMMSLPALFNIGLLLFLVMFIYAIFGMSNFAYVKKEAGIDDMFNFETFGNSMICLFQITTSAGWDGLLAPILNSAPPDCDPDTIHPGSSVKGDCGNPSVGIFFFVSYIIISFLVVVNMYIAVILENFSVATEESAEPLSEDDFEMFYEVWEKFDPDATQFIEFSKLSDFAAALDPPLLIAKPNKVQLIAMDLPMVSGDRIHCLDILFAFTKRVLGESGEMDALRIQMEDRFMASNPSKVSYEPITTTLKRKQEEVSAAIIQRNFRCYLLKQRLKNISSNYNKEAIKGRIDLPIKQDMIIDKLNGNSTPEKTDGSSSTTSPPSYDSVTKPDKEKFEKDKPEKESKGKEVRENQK
Chain of Sodium channel protein type 2 subunit alpha (Q99250 whole entry): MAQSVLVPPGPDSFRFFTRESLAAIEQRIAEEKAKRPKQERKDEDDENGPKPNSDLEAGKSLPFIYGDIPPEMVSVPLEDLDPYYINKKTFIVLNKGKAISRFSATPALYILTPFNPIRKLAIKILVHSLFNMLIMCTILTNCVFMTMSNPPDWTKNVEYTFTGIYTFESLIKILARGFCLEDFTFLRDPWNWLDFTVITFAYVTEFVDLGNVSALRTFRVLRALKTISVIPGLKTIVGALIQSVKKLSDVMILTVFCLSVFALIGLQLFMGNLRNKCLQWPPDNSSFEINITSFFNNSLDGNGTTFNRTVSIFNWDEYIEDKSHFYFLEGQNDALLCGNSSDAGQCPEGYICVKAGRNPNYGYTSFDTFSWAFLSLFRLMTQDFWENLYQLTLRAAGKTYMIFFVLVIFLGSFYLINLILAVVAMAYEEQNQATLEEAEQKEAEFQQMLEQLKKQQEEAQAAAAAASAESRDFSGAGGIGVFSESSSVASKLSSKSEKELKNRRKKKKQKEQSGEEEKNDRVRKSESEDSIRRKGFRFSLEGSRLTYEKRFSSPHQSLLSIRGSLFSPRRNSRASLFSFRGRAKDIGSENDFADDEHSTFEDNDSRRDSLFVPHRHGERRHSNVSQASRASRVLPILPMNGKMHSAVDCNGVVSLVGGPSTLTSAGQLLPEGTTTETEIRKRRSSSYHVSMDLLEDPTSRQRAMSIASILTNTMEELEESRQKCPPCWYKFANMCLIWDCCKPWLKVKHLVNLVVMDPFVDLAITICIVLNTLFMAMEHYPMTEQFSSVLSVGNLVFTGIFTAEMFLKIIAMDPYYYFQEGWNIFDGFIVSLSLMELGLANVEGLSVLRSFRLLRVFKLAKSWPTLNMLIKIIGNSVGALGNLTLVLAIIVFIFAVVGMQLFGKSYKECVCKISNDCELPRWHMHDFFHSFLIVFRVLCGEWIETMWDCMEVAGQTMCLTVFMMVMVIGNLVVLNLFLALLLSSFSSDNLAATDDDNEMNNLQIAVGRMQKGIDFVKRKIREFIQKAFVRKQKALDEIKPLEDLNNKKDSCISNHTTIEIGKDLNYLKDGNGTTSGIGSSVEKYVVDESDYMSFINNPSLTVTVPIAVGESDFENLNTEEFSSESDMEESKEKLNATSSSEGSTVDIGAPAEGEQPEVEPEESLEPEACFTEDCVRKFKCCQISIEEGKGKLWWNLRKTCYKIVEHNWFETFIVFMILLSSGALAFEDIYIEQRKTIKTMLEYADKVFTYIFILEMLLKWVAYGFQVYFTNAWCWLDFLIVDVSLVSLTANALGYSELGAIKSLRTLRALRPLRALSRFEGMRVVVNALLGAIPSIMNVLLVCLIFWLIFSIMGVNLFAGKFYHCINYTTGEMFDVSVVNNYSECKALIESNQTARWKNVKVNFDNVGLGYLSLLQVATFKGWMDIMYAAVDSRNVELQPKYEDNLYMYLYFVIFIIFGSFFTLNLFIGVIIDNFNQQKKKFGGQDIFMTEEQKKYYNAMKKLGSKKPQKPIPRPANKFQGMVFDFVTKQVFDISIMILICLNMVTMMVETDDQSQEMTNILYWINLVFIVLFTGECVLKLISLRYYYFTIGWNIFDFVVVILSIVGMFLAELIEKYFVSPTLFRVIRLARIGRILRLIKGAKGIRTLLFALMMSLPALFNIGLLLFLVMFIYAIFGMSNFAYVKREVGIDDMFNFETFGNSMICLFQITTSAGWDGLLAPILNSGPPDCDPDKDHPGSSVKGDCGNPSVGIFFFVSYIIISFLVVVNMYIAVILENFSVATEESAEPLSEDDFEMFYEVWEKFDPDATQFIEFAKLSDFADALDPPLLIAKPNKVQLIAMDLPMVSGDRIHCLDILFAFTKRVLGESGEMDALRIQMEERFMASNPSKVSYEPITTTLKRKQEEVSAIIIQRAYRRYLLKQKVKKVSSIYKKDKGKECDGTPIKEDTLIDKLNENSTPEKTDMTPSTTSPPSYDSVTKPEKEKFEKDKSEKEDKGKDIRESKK
Chain of CYP2C9 (P11712 whole entry): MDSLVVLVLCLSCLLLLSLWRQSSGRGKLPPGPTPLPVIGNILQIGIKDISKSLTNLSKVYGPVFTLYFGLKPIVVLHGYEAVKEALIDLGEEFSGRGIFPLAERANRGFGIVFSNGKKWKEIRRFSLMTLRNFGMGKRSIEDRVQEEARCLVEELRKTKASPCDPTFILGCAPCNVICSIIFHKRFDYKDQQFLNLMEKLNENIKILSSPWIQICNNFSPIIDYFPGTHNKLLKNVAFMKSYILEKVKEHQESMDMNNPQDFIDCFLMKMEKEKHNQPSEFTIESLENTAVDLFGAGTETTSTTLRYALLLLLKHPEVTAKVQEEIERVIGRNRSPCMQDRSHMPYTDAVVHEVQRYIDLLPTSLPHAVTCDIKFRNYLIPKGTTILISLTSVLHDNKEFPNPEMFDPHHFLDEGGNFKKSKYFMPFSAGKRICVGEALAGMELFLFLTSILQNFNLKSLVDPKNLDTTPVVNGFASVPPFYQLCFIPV

What does the source list for `CN(Cc1ccc(OC(F)(F)F)c(Cl)c1)C(=O)c1ccc(S(=O)(=O)Nc2ncns2)c(F)c1`?
logD [1]: 1.3; IC50 [2]: 0.522 µM

For `O=C(NCc1ccc(OC(F)(F)F)c(Cl)c1)c1ccc(S(=O)(=O)Nc2nccs2)cc1`, which logD [1] is on record?
The logD was 3.1.

And the IC50 [2]?
Its IC50 is 0.02 µM.

For `O=C(Nc1ccc(S(=O)(=O)Nc2nccs2)cc1)C(c1ccccc1)c1ccccc1`, which IC50 [3] is on record?
Its IC50 is 0.006 µM.

And the IC50 [4]?
The IC50 was 10 µM.

What about the inhibition at 3 µM (CYP2C9) of the same compound?
Its inhibition at 3 µM is 79%.

And the IC50 [5]?
Its IC50 is 0.068 µM.

What about the IC50 [6] of the same compound?
Its IC50 is 5.2 µM.

What about the logD [1] of the same compound?
The logD was 3.3.

What about the IC50 [2] of the same compound?
The IC50 was 0.017 µM.

And the microsomal CLint [7]?
The microsomal CLint was 15 µL/min/mg.

What about the efflux ratio (MDR1) of the same compound?
The efflux ratio was 30.

What about the IC50 [8] of the same compound?
Its IC50 is 9.2 µM.

And the IC50 [9]?
Its IC50 is 10.3 µM.

What about the IC50 [10] of the same compound?
The IC50 was 0.032 µM.

And the IC50 [11]?
The IC50 was 0.393 µM.

And the solubility [12]?
Its solubility is 0.268 mg/mL (≈ 596 µM).

What about the IC50 [13] of the same compound?
The IC50 was 3 µM.

With `O=C(NCc1ccccc1)c1ccc(S(=O)(=O)Nc2nccs2)cc1` as the compound, how does the IC50 [2] read?
The IC50 was 4.45 µM.

Which Activity (Rattus norvegicus [14]) does the source give for `CC(C)C[C@H](CN)CC(=O)O` here?
The Activity was “Active”.

What about the Activity (Rattus norvegicus [15]) of the same compound?
Its Activity is “Active”.

What about the Activity (Rattus norvegicus [16]) of the same compound?
The Activity was “Active”.

And the Activity (Rattus norvegicus [17])?
The Activity was “Active”.

With `O=C(COc1ccc(F)cc1)N1CCc2cc(S(=O)(=O)Nc3nccs3)ccc21` as the compound, how does the logD [1] read?
The logD was 1.8.

And the IC50 [2]?
The IC50 was 2.51 µM.

What does the source list for `O=C(NCc1ccc(C(F)(F)F)cc1)c1ccc(S(=O)(=O)Nc2nccs2)cc1`?
logD [1]: 2.5; IC50 [2]: 0.147 µM

Which IC50 [2] does the source give for `O=S(=O)(Nc1nccs1)c1ccc(S(=O)(=O)N2CCC(c3cccc(C(F)(F)F)n3)CC2)cc1F` here?
Its IC50 is 1.64 µM.

Which results are given for `O=S(=O)(Nc1nccs1)c1ccc(S(=O)(=O)N2CC[C@H](Oc3c(Cl)cccc3Cl)C2)cc1F`?
logD [1]: 2.6; IC50 [2]: 0.945 µM

With `O=S(=O)(Nc1nccs1)c1ccc(S(=O)(=O)N2CCCCC2c2cc(-c3ccccc3)[nH]n2)cc1F` (configuration not stated) as the compound, how does the IC50 [2] read?
The IC50 was 1.83 µM.

Which IC50 [2] does the source give for `O=S(=O)(Nc1nccs1)c1ccc(-c2nnc(Cc3ccc(Cl)c(Cl)c3)[nH]2)cc1` here?
The IC50 was 0.045 µM.

Which logD [1] does the source give for `O=C(NCc1ccc(OC(F)(F)F)c(Cl)c1)c1ccc(S(=O)(=O)Nc2ncccn2)c(F)c1` here?
Its logD is 1.8.

And the IC50 [2]?
The IC50 was 0.374 µM.

Which IC50 [2] does the source give for `O=S(=O)(Nc1nccs1)c1ccc(-c2nnc(Cc3ccc(C(F)(F)F)cc3)[nH]2)cc1` here?
The IC50 was 0.124 µM.

For `O=C(c1ccc(S(=O)(=O)Nc2ncns2)c(F)c1)N1CCC(c2noc(-c3ccccc3C(F)(F)F)n2)CC1`, which IC50 [2] is on record?
The IC50 was 1.95 µM.

What does the source list for `O=C(NCc1ccc(OC(F)(F)F)c(Cl)c1)c1ccc(S(=O)(=O)Nc2nccs2)c(F)c1`?
Ratio [18]: 62; clearance [19]: 0.234 L/h/kg; Activity (Rattus norvegicus [20]): Toxic; Activity (Rattus norvegicus [21]): Toxic; Ratio [22]: <= 15; fraction unbound [23]: 0.002; inhibition at 3 µM (CYP2C9): 66%; IC50 [24]: 17.7 µM; IC50 [6]: 0.289 µM; logD [1]: 3.3; IC50 [2]: 0.011 µM; microsomal CLint [7]: < 8 µL/min/mg; fraction unbound [25]: < 0.002; Ratio [26]: 12; efflux ratio (MDR1): 3.5; Vd [27]: 1.1 L/kg; Activity (Tibial nerve [28]): inactive; IC50 [8]: 15.8 µM; IC50 [9]: 1.05 µM; Activity (Tibial nerve [29]): inactive; bioavailability [30]: 58%; IC50 [10]: 0.02 µM; Activity (Rattus norvegicus [31]): Toxic; IC50 [11]: 0.429 µM; pKa [32]: 6.4; fraction unbound [33]: 0.002; solubility [12]: 0.012 mg/mL (≈ 23.5 µM); inhibition at 3 µM (CYP3A4): 66%; IC50 [13]: 12.4 µM

Which IC50 [2] does the source give for `O=C(c1ccc(S(=O)(=O)Nc2ncns2)c(F)c1)N1CCC(c2ccnc(C(F)(F)F)n2)CC1` here?
The IC50 was 6.68 µM.
